ChEMBL document CHEMBL4425103, “Diving into the Water: Inducible Binding Conformations for BRD4, TAF1(2), BRD9, and CECR2 Bromodomains” (J Med Chem, 2016)

Assays:
[1] = biological target: Chromatin remodeling regulator CECR2 (Homo sapiens, UniProt Q9BXF3); test: Binding affinity to wild type CECR2 (unknown origin) assessed as change in melting temperature at 10 uM by SYPRO red dye based differential scanning fluorimetry
Outline: (§1)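 Differential scanning fluorimetry: aggregate removed by centrifugation, then bromodomain at 4 µM final with 10X SYPRO Red, 10 µM compound and 0.2% DMSO in 20 mM HEPES pH 7.7, 100 mM NaCl. Heated 25 to 95 °C, fluorescence read at 1 °C steps. Apparent Tm taken from melt curves; mean of at least five wells for CECR2.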

Peregrin = biological target: T1, Peregrin (Homo sapiens, UniProt P55201); test: Displacement of biotinylated JQ1 analog from recombinant His-tagged BRPF1 (unknown origin) incubated for 10 mins by TR-FRET assay
T1 sequence (P55201 whole entry): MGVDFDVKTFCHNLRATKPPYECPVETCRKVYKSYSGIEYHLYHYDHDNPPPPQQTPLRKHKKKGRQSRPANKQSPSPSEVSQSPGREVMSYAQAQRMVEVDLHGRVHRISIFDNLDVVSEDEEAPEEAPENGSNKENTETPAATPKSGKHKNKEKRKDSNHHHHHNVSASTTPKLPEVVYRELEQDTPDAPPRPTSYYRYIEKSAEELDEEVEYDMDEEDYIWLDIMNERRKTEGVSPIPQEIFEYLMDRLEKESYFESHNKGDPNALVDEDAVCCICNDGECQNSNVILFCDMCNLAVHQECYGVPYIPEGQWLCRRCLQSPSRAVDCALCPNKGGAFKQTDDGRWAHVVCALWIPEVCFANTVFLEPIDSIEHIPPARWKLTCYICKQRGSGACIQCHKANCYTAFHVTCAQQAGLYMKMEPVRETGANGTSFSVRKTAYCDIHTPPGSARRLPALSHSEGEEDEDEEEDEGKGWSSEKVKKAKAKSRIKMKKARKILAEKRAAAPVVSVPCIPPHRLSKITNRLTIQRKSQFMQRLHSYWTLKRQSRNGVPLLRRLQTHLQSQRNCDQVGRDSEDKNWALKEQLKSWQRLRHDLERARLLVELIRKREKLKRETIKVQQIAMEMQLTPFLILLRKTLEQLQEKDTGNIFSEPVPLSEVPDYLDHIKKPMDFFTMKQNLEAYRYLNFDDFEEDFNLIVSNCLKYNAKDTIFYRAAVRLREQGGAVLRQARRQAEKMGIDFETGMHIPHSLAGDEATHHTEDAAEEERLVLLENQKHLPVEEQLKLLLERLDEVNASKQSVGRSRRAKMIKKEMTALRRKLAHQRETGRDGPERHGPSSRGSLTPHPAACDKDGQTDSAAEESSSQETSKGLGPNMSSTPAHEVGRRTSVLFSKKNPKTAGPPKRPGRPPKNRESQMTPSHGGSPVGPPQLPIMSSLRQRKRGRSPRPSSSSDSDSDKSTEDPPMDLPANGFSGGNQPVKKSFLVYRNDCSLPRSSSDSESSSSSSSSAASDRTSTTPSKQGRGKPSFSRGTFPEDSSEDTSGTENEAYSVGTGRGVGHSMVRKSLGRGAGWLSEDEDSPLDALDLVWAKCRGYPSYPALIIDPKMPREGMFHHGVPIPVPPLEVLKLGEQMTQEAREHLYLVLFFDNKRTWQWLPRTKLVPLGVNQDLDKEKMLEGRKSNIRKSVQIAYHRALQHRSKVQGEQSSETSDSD
Outline: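 Bromodomain, then biotinylated ligand, each added with 10 min incubation. Anti-His europium (0.2 nM) plus streptavidin-APC followed for 40 min. 10-point titrations in duplicate, at least 2 independent runs.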

[2] = system: T2, Chromatin remodeling regulator CECR2 (Homo sapiens), Q9BXF3 [Y520I]; test: Binding affinity to CECR2 Y520I mutant (unknown origin) assessed as change in melting temperature at 10 uM by SYPRO red dye based differential scanning fluorimetry; outline: as §1
T2 sequence (whole entry): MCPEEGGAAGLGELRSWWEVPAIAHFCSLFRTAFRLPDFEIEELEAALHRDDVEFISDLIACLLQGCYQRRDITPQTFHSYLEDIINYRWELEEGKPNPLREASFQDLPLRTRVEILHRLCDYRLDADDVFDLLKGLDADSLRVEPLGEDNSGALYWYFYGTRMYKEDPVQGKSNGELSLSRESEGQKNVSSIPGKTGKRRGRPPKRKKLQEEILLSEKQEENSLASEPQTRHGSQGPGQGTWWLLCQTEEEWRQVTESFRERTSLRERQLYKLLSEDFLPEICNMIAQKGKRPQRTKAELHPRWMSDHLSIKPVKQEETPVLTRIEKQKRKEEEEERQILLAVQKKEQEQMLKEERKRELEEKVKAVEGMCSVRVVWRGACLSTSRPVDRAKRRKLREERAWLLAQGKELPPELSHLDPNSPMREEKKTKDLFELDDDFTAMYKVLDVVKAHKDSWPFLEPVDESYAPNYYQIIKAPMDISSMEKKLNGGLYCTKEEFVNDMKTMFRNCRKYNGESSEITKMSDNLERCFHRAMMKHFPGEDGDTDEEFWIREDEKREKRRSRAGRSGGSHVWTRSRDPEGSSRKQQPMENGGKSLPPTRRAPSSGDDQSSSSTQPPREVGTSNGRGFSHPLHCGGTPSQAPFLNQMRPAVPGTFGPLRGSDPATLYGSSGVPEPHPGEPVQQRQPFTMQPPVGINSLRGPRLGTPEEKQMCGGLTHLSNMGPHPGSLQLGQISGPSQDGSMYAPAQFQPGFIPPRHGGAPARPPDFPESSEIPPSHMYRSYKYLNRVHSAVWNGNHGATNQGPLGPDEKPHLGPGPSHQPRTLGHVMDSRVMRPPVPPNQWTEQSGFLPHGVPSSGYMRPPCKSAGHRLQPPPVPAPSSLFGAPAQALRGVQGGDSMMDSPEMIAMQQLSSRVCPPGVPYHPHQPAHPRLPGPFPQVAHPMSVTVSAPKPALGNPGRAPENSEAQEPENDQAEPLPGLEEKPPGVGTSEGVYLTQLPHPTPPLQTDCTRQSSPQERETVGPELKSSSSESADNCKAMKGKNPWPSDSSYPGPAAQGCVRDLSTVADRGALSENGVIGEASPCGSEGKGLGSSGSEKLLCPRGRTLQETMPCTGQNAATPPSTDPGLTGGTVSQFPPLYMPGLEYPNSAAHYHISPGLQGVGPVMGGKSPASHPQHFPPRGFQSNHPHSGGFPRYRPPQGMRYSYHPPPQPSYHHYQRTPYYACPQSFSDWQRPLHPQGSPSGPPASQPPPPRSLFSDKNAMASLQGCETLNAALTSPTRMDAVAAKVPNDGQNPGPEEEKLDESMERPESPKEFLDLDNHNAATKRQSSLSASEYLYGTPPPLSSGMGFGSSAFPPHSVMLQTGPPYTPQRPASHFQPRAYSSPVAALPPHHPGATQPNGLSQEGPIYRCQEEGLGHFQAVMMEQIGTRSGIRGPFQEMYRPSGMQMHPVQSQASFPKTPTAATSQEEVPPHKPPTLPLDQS

Sequence of Chromatin remodeling regulator CECR2 (Q9BXF3 whole entry, looked up): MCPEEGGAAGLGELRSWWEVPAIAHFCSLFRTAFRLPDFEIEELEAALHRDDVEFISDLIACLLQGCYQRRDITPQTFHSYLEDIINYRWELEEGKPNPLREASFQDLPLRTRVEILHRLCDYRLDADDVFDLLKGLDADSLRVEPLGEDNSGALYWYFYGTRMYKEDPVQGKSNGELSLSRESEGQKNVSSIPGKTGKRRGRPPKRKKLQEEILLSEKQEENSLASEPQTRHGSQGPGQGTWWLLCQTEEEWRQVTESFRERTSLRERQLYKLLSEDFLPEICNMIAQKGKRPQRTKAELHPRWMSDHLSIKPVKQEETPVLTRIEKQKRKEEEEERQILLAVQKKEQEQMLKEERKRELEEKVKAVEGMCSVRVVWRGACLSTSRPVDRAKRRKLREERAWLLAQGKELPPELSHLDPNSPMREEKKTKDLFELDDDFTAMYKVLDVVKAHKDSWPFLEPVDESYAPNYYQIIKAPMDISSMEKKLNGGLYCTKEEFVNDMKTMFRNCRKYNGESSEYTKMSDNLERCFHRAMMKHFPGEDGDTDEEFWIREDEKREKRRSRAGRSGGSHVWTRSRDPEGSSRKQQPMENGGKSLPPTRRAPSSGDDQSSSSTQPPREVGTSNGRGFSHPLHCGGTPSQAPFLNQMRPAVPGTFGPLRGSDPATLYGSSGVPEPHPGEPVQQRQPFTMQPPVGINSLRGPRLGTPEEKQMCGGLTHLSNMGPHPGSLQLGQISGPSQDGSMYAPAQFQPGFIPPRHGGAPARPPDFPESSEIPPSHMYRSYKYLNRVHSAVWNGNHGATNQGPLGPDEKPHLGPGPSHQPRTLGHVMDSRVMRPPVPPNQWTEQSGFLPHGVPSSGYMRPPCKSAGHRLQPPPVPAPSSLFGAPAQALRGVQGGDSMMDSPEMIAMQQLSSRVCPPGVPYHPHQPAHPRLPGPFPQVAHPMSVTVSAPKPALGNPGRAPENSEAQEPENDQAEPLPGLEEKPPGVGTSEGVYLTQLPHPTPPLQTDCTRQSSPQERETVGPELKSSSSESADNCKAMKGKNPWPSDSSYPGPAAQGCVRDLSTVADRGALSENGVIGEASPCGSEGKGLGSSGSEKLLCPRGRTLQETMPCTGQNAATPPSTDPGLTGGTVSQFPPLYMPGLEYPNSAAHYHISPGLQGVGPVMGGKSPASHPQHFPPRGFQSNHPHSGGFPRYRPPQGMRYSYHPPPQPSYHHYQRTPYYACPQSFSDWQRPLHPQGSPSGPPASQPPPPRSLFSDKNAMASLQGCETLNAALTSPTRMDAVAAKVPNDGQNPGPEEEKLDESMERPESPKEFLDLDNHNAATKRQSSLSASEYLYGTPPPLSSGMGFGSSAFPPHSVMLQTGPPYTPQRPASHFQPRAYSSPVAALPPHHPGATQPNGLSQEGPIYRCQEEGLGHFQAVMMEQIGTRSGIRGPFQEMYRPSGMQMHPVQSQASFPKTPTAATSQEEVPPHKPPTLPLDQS

ΔTm [1] [°C] | IC50 (Peregrin) [µM] | ΔTm [2] [°C] | Compound
6 | > 20 | -1 | C=CCn1cc(-c2cccc(C(=O)N(C)C)c2)c2cc[nH]c2c1=O
6 | 1.5 | 3 | CN(C)C(=O)c1cccc(-c2cn(C)c(=O)c3[nH]ccc23)c1
